We go through two compounds from PMC6570502 (Chembiochem : a European journal of chemical biology, 2019).

In one experiment the target is T1, KDM4A N198G mutant (Homo sapiens, UniProt O75164, N198G).
T1 sequence (O75164 1-1064 N198G): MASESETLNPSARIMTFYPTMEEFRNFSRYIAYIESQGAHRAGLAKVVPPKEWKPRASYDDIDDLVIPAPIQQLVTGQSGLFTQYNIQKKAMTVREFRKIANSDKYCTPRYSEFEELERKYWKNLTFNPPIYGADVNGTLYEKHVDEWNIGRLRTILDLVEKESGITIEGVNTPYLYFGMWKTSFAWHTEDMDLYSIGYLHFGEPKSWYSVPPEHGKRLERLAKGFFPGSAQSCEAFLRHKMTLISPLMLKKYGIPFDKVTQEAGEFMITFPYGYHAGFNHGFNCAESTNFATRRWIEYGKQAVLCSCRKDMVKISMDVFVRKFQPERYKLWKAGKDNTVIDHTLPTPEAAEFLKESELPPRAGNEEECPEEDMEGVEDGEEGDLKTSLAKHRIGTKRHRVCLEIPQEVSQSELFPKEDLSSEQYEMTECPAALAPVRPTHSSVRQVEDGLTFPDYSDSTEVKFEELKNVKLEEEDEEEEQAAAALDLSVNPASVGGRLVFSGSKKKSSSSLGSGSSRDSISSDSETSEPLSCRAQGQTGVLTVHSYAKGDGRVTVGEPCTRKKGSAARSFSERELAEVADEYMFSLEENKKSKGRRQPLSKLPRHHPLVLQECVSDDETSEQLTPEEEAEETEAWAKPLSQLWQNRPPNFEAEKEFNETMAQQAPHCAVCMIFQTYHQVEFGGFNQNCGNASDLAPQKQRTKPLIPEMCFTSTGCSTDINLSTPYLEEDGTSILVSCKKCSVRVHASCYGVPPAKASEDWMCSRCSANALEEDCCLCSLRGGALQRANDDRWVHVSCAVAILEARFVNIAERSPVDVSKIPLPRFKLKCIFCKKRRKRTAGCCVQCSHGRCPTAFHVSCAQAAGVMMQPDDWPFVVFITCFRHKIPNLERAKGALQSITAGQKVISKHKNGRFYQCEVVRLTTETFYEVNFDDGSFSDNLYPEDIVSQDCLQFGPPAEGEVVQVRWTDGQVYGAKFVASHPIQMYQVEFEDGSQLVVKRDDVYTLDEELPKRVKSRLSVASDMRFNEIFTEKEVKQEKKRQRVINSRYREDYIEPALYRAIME
Nature of the experiment: MALDI demethylase assay, H3K9me3 substrate peptide, N198G mutant. The class given is biochemical.

The target of another experiment is T2, KDM4A S288G mutant (Homo sapiens, UniProt O75164, S288G).
T2 sequence (O75164 1-1064 S288G): T1 sequence (O75164 1-1064 N198G) with G198N, S288G
Nature of the experiment: MALDI demethylase assay, H3K9me3 substrate peptide, S288G mutant. The class given is biochemical. The method, boiled down: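 KDM4A mutant demethylation of H3K9me3 peptide, read by MALDI-MS and expressed as % inhibition of demethylase activity, with wild type and the four active-site mutants run under the same conditions. The 2KG cofactor was cut from the 1 mM of the initial activity assay to 50 μM, about 3–4-fold above the enzymes' 2KG KM. KM came from an FDH/NAD+-coupled NADH fluorescence assay.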

The mark [1] stands for this setting: scaffold test under the optimized assay conditions (50 μM 2KG), Figure S7.
[2] abbreviates: 100 μM compound, 50 μM 2KG, MALDI-MS.

Substitutions are numbered along the chain they refer to.

For `O=C(O)c1ccc(O)c2ncccc12` [IOX1, 5-carboxy-8-hydroxyquinone], the “inhibition of demethylase activity” value against KDM4A N198G mutant (setting [1]) and on KDM4A S288G mutant (setting [1]) was “inhibited” throughout.
For the compound `O=C(O)CNC(=O)C(=O)O` [compound 2, N-oxalylglycine], the “inhibition of demethylase activity” value is given as “significantly inhibited” at KDM4A N198G mutant (setting [2]), “inhibited” on KDM4A N198G mutant (setting [1]), “significantly inhibited” on KDM4A S288G mutant (setting [2]) and “inhibited” against KDM4A S288G mutant (setting [1]).
